These results are taken from ChEMBL document CHEMBL3352685, “Small-molecule inhibitors of 25-hydroxyvitamin D-24-hydroxylase (CYP24A1): synthesis and biological evaluation” (J Med Chem, 2014).

For series [1], the target named is T1, 1,25-dihydroxyvitamin D(3) 24-hydroxylase, mitochondrial (Homo sapiens, UniProt Q07973).
T1 sequence (Q07973 whole entry): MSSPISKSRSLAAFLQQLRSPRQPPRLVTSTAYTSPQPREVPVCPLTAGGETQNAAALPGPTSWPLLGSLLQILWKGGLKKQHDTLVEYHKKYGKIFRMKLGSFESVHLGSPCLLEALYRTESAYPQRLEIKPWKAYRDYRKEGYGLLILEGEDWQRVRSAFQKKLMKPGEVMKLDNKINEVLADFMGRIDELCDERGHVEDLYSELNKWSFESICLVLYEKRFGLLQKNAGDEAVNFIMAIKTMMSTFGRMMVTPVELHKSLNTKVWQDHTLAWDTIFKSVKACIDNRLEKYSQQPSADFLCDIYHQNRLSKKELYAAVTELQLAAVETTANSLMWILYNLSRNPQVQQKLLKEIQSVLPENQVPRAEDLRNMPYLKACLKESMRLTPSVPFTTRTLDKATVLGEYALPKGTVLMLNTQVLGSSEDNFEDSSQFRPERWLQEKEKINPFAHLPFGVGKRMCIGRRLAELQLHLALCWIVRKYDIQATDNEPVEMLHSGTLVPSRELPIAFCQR
Kind of series: Inhibition of human MBP-tagged CYP24A1 expressed in Escherichia coli using 1,25(OH)2D3 substrate in presence of bovine adrenodoxin, adrenodoxin reductase and NADPH incubated at 37 degC for 25 mins by HPLC method.

The nature of series [2]: Induction of apoptosis in normal human B cells after 48 hrs by Annexin V/propidium iodide staining based flow cytometry. The class given is cell-based, B cell. Particulars: read-out: LD50. A digest of the protocol:
(§1)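 Primary CLL cells or normal B-cells from peripheral blood, purified by negative selection (CD3 Dynabeads; >90% purity by flow cytometry). Cultured at 1x10⁶/ml in RPMI with 10% FCS, penicillin/streptomycin and 5 ng/ml IL-4, 37 °C, 5% CO2. Exposed to inhibitor (0–1x10⁻⁷ M) up to 48 h. Annexin V-FITC/PI flow cytometry; LD50 from sigmoidal dose-response; triplicate.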
For orientation: A flow cytometer gives signals particle by particle.

Series [3] can be described thus: Induction of apoptosis in human primary CLL cells after 48 hrs by Annexin V/propidium iodide staining based flow cytometry. The class given is functional. The procedure, abridged: as §1
Series [4] can be described thus: Cytotoxicity against human primary CLL cells. The class given is functional. Particulars: read-out: LD50 (the source's name). A digest of the protocol:
as §1

Series [5] concerns the target T1, 1,25-dihydroxyvitamin D(3) 24-hydroxylase, mitochondrial. Nature of the series: Inhibition of CYP24A1 in human primary CLL cells assessed as increase in VDR-regulated GADD45alpha mRNA expression at 0.05 to 0.10 uM in presence of 100 nM 1,25(OH)2D3 incubated for 24 hrs by quantitative RT-PCR method. The class given is cell-based. A digest of the protocol: (§2)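 Primary CLL lymphocytes, purified by negative selection with CD3 beads (>90% purity), cultured in RPMI with 10% FCS, penicillin/streptomycin and 5 ng/ml IL-4 at 37°C, 5% CO2. Inhibitor 0, 0.01, 0.05 or 0.1 µM for 24 h with or without calcitriol (10 or 100 nM). Total RNA reverse transcribed, SYBR Green real-time PCR, 35 cycles. Target mRNA expressed as ratio to RPS14 from crossing points. Duplicates.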

Series [6] has the same target. Kind of series: Inhibition of CYP24A1 in human primary CLL cells assessed as increase in VDR-regulated CDKN1A mRNA expression at 0.05 to 0.10 uM in presence of 100 nM 1,25(OH)2D3 incubated for 24 hrs by quantitative RT-PCR method. Format: cell-based. The procedure, abridged:
as §2

Series [7] has the same target. Kind of series: Inhibition of CYP24A1 in human primary CLL cells assessed as increase in VDR-regulated CDKN1A mRNA expression in presence of 100 nM calcitriol incubated for 24 hrs by quantitative RT-PCR method. Format: cell-based. A digest of the protocol:
as §2

SMILES strings stand for the structures.

A word on the IC50: it is the concentration needed to halve the response being measured. The Ki is the dissociation constant of the complex between target and ligand, obtained from inhibition or displacement.

`O=C(NCC(c1ccccc1)n1ccnc1)c1ccc(S(=O)(=O)Nc2ccccc2)cc1` (configuration not stated): in series [1], the half-inhibitory concentration (IC50) was 1300 nM and the Ki stood at 91 nM.
In the same order, the values of `COc1cc(/C=C/c2ccc(CCC(OC(=O)n3ccnc3)C(C)(C)C)cc2)cc(OC)c1` (configuration not stated) are 160 nM and 11 nM.
For the compound `COc1cc(/C=C/c2ccc(CCC(=O)C(C)(C)C)cc2)cc(OC)c1`, in series [1], the IC50 amounted to 2100 nM and the inhibition constant Ki was 150 nM.
Take `C=C1/C(=C\C=C2/CCC[C@]3(C)[C@@H]([C@H](C)CCS(=N)(=O)c4ccccc4)CC[C@@H]23)C[C@@H](O)C[C@@H]1O` (some centres not stated): the IC50 in series [1] turned out to be 6.5 nM.
On to `CC(C)(C)C(CCc1ccc(/C=C/c2ccccc2)cc1)OS(C)(=O)=O` (configuration not stated), for which, in series [1], the half-maximal inhibitory concentration (IC50) worked out at 5600 nM and the Ki worked out at 400 nM.
Consider `C=C1/C(=C\C=C2/CCC[C@]3(C)[C@@H]([C@H](C)CCCC(C)(C)O)CC[C@@H]23)C[C@@H](O)C[C@@H]1O` [CALCITRIOL], for which the CC50 at 48 h in series [2] was found to be 6510 nM. Moreover, in series [3], the LD50 amounted to 2.86 ×10⁻⁷ M.
In the case of `O=C(NCC(c1ccccc1)n1ccnc1)c1ccc(CCc2ccc(F)cc2)cc1` (configuration not stated), in series [1], the IC50 is 510 nM and the inhibitory constant (Ki) is 36 nM.
As for `C=C1[C@H](O)CC(=C/C=C2\CCC[C@]3(C)[C@@H]([C@H](C)CCCNC4CC4)CC[C@@H]23)C[C@H]1O`, the Ki in series [1] was found to be 42 nM.
Turning to `COc1cc(/C=C/c2ccc(CCC(OS(=O)(=O)c3ccc(C)cc3)C(C)(C)C)cc2)cc(OC)c1` (configuration not stated), in series [1], the IC50 came out at 2900 nM and the Ki stood at 210 nM.
In the same order, the values of `COc1cc(/C=C/c2ccc(CCC(OS(C)(=O)=O)C(C)(C)C)cc2)cc(OC)c1` (configuration not stated) are 5400 nM and 380 nM.
Regarding `COc1cc(/C=C/c2ccc(C(=O)NCC(c3ccccc3)n3ccnc3)cc2)cc(OC)c1OC` (configuration not stated), the CC50 in series [4] worked out at 3500 nM. The “inhibition (INH)” value in series [5] and in series [6] was “Active” throughout. In addition, the concentration for half-maximal inhibition (IC50) in series [1] worked out at 140 nM. The Ki in series [1] is 9.7 nM.
In the case of `C=C1/C(=C\C=C2/CCC[C@]3(C)C([C@H](C)C/C=C/S(=O)(=O)C(C)(C)C)=CC[C@@H]23)C[C@@H](O)C[C@@H]1O` [LUNACALCIPOL], in series [1], the IC50 came to 27 nM.
For the compound `COc1ccc(/C=C/c2ccc(C(=O)NCC(c3ccccc3)n3ccnc3)cc2)cc1` (configuration not stated), the CC50 in series [4] turned out to be 3200 nM. For the same compound, in series [1], the concentration for half-maximal inhibition (IC50) is 340 nM and the Ki came out at 24 nM.
On to `COc1cc(/C=C/c2ccc(C(=O)NCC(c3ccccc3)n3ccnc3)cc2)cc(OC)c1` (configuration not stated), for which the CC50 in series [4] came to 13 nM. For the same compound, the “inhibition (INH)” value in series [7] was “Dose-dependent effect”; in series [5], “Active”; in series [6] it was “Active”. Moreover, the IC50 in series [1] was 110 nM. Besides, the inhibitory constant (Ki) in series [1] worked out at 7.8 nM.
For the compound `O=C(NCC(c1ccccc1)n1ccnc1)c1ccc(/C=C/c2ccc(F)cc2)cc1` (configuration not stated), the CC50 in series [4] amounted to 15 nM. Moreover, in series [1], the 50% inhibitory concentration (IC50) came to 260 nM and the Ki came to 19 nM.
On to `Nc1nc(F)nc2c1ncn2[C@@H]1O[C@H](CO)[C@@H](O)[C@@H]1O` [FLUDARABINE], for which, in series [4], the CC50 stood at 1100 nM.
With `C=C1CC[C@H](O)C/C1=C/C=C1\CCC[C@]2(C)[C@@H]([C@H](C)CCCOS(=O)(=O)c3ccc(C)cc3)CC[C@@H]12`, the Ki in series [1] was determined as 39 nM.
Still for that read-out and setting: next, `C=C1[C@H](O)CC(=C/C=C2\CCC[C@]3(C)[C@@H]([C@H](C)Cn4ccnc4)CC[C@@H]23)C[C@H]1O`: 21 nM.
Turning to `Clc1cccc(C(c2ccc3[nH]cnc3c2)n2ccnc2)c1` (configuration not stated) [LIAROZOLE], the IC50 in series [1] was 2.3 nM.
Turning to `O=C(NCC(c1ccccc1)n1ccnc1)c1ccc(/C=C/c2ccccc2)cc1` (configuration not stated), the CC50 in series [4] was 27 nM. Besides, in series [1], the IC50 was 400 nM and the inhibition constant Ki was determined as 28 nM.
As for `CC(C)(C)C(=O)/C(=C/c1ccc(/C=C/c2ccccc2)cc1)n1ccnc1`, in series [1], the concentration for half-maximal inhibition (IC50) amounted to 180 nM and the Ki was 13 nM.
For `CC(C)(C)C(=O)C(Cc1ccc(CCc2ccccc2)cc1)n1ccnc1` (configuration not stated), in that order: 600 nM and 42 nM.
